From ChEMBL document CHEMBL1146096, “Slow-binding human serine racemase inhibitors from high-throughput screening of combinatorial libraries” (J Med Chem, 2006)
Where a SMILES comes first, the peptide text is derived from it. [ ]: non-standard residue; d: D form. The star is where a group is joined. Phe(4-CN) = N#Cc1ccc(C[C@H](N)C(=O)O)cc1; Hydrocinnamoyl = O=C(CCc1ccccc1)*; hPhe = N[C@@H](CCc1ccccc1)C(=O)O; 2Thi = N[C@@H](Cc1cccs1)C(=O)O; Orn = NCCC[C@H](N)C(=O)O

Columns and labels:
[1] = target: T1, Serine racemase (Homo sapiens) (UniProt Q9GZT4); test: Inhibition of human serine racemase at 2 mM
T1 sequence (whole entry): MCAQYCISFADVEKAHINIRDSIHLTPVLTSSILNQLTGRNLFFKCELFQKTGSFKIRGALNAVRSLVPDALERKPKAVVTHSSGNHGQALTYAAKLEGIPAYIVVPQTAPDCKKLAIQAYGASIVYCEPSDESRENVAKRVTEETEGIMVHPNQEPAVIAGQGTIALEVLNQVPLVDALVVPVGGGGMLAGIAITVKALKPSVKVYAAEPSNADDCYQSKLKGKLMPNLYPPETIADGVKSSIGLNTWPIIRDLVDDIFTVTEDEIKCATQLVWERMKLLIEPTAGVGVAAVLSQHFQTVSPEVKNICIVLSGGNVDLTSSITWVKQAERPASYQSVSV
Summary of the method: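 Recombinant His-tagged hSR (E. coli, Ni-NTA). Inhibitor tested at 2 mM in a DAAO/LDH-coupled assay of total racemization plus elimination, with the NADH decrease followed at 340 nm. Buffer: 200 mM TEA·HCl, 150 mM KCl, 50 µM PLP, 5 mM MgCl2, 2.5 mM ATP, 10 mM DTT. L-serine substrate. Reported as percent decrease in activity.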

Serine racemase = target: T2, Serine racemase (Homo sapiens, UniProt Q9GZT4); test: Inhibition of human serine racemase
T2 sequence (Q9GZT4 whole entry): T1 sequence (whole entry)
Summary of the method: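 His-tagged hSR expressed in E. coli BL21 and Ni-NTA purified. Combined racemization plus elimination rate coupled via DAAO and LDH; NADH decrease read at 340 nm. Mix: 200 mM TEA·HCl, 150 mM KCl, 50 µM PLP, 5 mM MgCl2, 2.5 mM ATP, 10 mM DTT, 0.3 mM NADH. Varied L-serine against fixed inhibitor levels (0–2 mM), 40 min preincubation. KI obtained by global fit of data.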

Structure (SMILES)	inhibition [1] [%]	Ki (Serine racemase) [µM]
CC[C@@H](C)[C@H](NC(=O)[C@H](Cc1c[nH]cn1)NC(=O)CCc1ccccc1)C(N)=O	74	610
CCC(C)C[C@H](NC(=O)CCc1ccccc1)C(=O)N[C@@H](Cc1c[nH]cn1)C(N)=O (stereo partly specified)	54	–
CC[C@@H](C)[C@H](NC(=O)[C@H](CO)NC(=O)/C=C/c1cccnc1)C(N)=O	10	–
CC[C@@H](C)[C@H](NC(=O)[C@H](Cc1c[nH]cn1)NC(=O)CCc1ccccc1)C(=O)NCCOCCOCNC(=O)CCC(N)=O	0	–
CSCC[C@H](NC(=O)N1C(=O)OC[C@@H]1c1ccccc1)C(=O)N[C@@H](CCC(=O)O)C(N)=O	8	–
NCCCC[C@H](NC(=O)[C@H](Cc1c[nH]cn1)NC(=O)CCc1ccccc1)C(N)=O (Hydrocinnamoyl-His-Lys-NH2)	40	–
NCCC[C@H](NC(=O)[C@H](Cc1c[nH]cn1)NC(=O)CCc1ccccc1)C(N)=O (Hydrocinnamoyl-His-[Orn]-NH2)	49	–

Other lines, results leading:

inhibition [1] [%]	Ki (Serine racemase) [µM]	Structure (SMILES)
0	–	N#Cc1ccc(C[C@H](NC(=O)c2ccc(-c3ccccc3)cc2)C(=O)NC2(C(N)=O)CCC(O)CC2)cc1 (stereo partly specified)
4	–	NC(=O)[C@H](Cc1cccc(C(=O)c2ccccc2)c1)NC(=O)[C@H](Cc1ccccc1)NC(=O)COCC(=O)O
42	–	NC(=O)C[C@H](NC(=O)CCc1ccccc1)C(=O)N[C@@H](Cc1c[nH]cn1)C(N)=O (Hydrocinnamoyl-Asn-His-NH2)
57	–	CC(C)C[C@H](NC(=O)[C@H](Cc1c[nH]cn1)NC(=O)CCc1ccccc1)C(N)=O (Hydrocinnamoyl-His-Leu-NH2)
68	–	NC(=O)[C@H](Cc1cccs1)NC(=O)[C@H](Cc1c[nH]cn1)NC(=O)CCc1ccccc1 (Hydrocinnamoyl-His-[2Thi]-NH2)
–	320	NC(=O)[C@H](CCc1ccccc1)NC(=O)[C@H](Cc1cnc[nH]1)NC(=O)CCc1ccccc1 (Hydrocinnamoyl-His-[hPhe]-NH2)
70	–	NC(=O)[C@H](CCc1ccccc1)NC(=O)[C@H](Cc1c[nH]cn1)NC(=O)CCc1ccccc1 (Hydrocinnamoyl-His-[hPhe]-NH2)
72	–	N#Cc1ccc(C[C@H](NC(=O)CCc2ccccc2)C(=O)N[C@@H](Cc2c[nH]cn2)C(N)=O)cc1 (Hydrocinnamoyl-[Phe(4-CN)]-His-NH2)
